Screening results from PubChem BioAssay.
Most compounds without a hit are left out; they make up all but 3.1% or so of the library.
FN deposit inh: fibronectin deposition inhibition. AID 743247. 0.086% of 350,000 active. inhibition, % at 12.6 µM. AH1F fibroblasts, Alexa488-fibronectin deposition fluorescence, overnight;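 active means mean inhibition across replicates of 30% or more, regardless of how many single replicates reach that level; inconclusive means mean under 30% yet at least half of replicates reach 30%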
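Material: AH1F fibroblasts assembling fluorescent fibronectin matrix; amount: 10000 AH1F cells/well; medium: DMEM, 2% serum; reagent: Alexa488-fibronectin, 24 nM final in well; dosing: single compound dose, delivered by pin transfer; incubation: 1 h adhesion, overnight exposure; detection: fluorescence after three HBSS washes, excitation 485 nm, emission 525 nm; measure: fibronectin deposition inhibition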
EWS-Fli inh: blocks EWS/Fli oncoprotein-driven transcription; 0.67% of 350,000 active; AID 651661; inhibition, % at 12.6 µM; A673 NR0B1-luciferase reporter, viability-normalised;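 active means mean inhibition of at least 50% after viability correction, with every replicate also passing that limit; inconclusive means mean reaches 50% but only one of two replicates passes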;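 further: firefly luciferase signal divided by Alamar Blue viability fluorescence both relative to DMSO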
PAX8 reporter: lowers PAX8-driven luciferase in RMG-I cells; AID 652154; inhibition, % at 12.6 µM; 1.2% of 360,000 active; RMG-I TPO-luciferase reporter, SteadyGlo, 24 h;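 active means mean replicate inhibition at least 60% with every replicate also reaching 60%; inconclusive means only one of the two criteria is met; inactive means mean below 60% and not all replicates reaching 60%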;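 further: luciferase light reporting Pax8 driven TPO promoter activity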
HIV Env fusion: inhibitors of HIV Env-mediated cell fusion | HeLa-JRFL Env/CEM21 cell fusion, luciferase | 1.1% of 360,000 active | inhibition, % at 12.3 µM;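 active means mean replicate inhibition score of at least 50 and every replicate individually at or above 50; inconclusive means only one of the two criteria met; inactive means mean below 50 and not all replicates reaching 50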
PGC1a acetyl inh: modulators of PGC1a acetylation | U2OS PGC1a acetylation, AlphaScreen anti-acetyl-lysine; with virally co-expressed GCN5 acetyltransferase | inhibition, % at 15.6 µM | 0.17% of 350,000 active | AID 651687;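 active means every replicate shows inhibition of at least 40%; inconclusive means mean inhibition at least 40% but some replicate below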
FGF22 binding: shifts melting point of recombinant human FGF22; 1.5% of 340,000 active; Q9HCT0; recombinant FGF22 thermal shift, SYPRO orange fluorescence; percent of sucrose octasulfate shift, DMSO zero; activity (Tm shift, normalised), % at 9.99 µM;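 active means mean Tm shift, scaled 0 neutral to 100 positive control, at about 1.3% or above, every replicate too, limit read from the data; inconclusive means no clear call, values can overlap the other calls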
Target sequence (Q9HCT0 whole entry, looked up): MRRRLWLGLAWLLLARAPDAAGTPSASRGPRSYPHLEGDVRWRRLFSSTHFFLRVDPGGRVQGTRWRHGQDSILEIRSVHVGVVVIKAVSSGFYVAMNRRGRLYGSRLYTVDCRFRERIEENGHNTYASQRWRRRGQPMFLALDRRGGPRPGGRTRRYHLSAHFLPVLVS
Hits are given with their value; – = inactive; ? = inconclusive; · = not tested or not shown; [ ] = dose if it differs, or a comment.

SMILES	FN deposit inh	EWS-Fli inh	PAX8 reporter	HIV Env fusion	PGC1a acetyl inh	FGF22 binding
O=C(CC(F)(F)F)N1C[C@@H]2[C@H](c3ccccc31)[C@@H](CO)N2C(=O)Cc1cccnc1	·	–	–	·	–	–
C[C@H]1CN([C@@H](C)CO)C(=O)Cc2cc(NC(=O)C3CC3)ccc2O[C@@H]1CN(C)Cc1ccc(Cl)c(Cl)c1	·	·	–	–	–	–
CCS(=O)(=O)N1CC2(C1)[C@H](c1ccccc1)[C@H](CO)N2C(=O)C1CCCC1	–	–	·	·	–	·
O=C(O)CC(NC(=O)C12CC3CC(CC(C3)C1)C2)c1cccc([N+](=O)[O-])c1 (stereo unspecified)	·	–	–	–	–	43.1
Cn1cc(/C=C/C(=O)c2ccccc2)c2ccccc21	–	–	–	–	·	–
C[C@H]1CN([C@@H](C)CO)S(=O)(=O)c2ccc(/C=C/c3ccccc3)cc2O[C@@H]1CN(C)Cc1cccnc1	·	–	86	–	–	–
CC1(C)CC(Nc2ccc(Nc3ccccc3)cc2)CC(C)(C)N1	–	–	69	–	·	–
C[C@H]1CN([C@@H](C)CO)C(=O)Cc2cc(NS(=O)(=O)c3ccccc3)ccc2O[C@@H]1CN(C)CC1CCCCC1	·	–	–	–	·	–
C[C@@H]1CCCCO[C@@H](CN(C)S(=O)(=O)c2ccc(F)cc2)[C@H](C)CN([C@H](C)CO)C(=O)c2cc(NC(=O)Nc3ccc(C(F)(F)F)cc3)ccc2O1	–	–	73	68[16.7 µM]	–	·
CCOc1ccc2[nH]c(C(=O)N/N=C/c3ccccc3OC)cc2c1	–	–	–	–	–	–
Cc1noc(C)c1S(=O)(=O)Nc1ccc2c(c1)C(=O)N([C@H](C)CO)C[C@@H](C)[C@@H](CN(C)S(=O)(=O)c1cccs1)O2	·	–	–	–	–	–
COc1ccc(C(=O)N(C)Cc2cnn(Cc3ccccc3)c2)cc1S(=O)(=O)N1CCOCC1	–	61.7	–	·	–	–
O=C(O)C[C@H]1CC[C@H](NC(=O)Nc2cc(F)ccc2F)[C@H](CO)O1	·	–	–	–	–	–
CC(C)(C)NC(=O)COC(=O)c1snc(C(=O)NC2CCCCC2)c1N	–	·	–	101	–	·
CO[C@@H]1CN(C)C(=O)c2cc(NC(=O)C3CCCCC3)ccc2OC[C@@H](C)NC[C@@H]1C	–	–	–	–	–	–
COc1ccc(-c2cccc(-c3cc(=O)oc4cc(OC)c(OC)c(OC)c34)c2)cc1	·	–	–	50.0	–	–
Nc1nc(Cl)nc2c1ncn2[C@@H]1O[C@H](CO)[C@@H](O)[C@H]1O	–	–	70	–	–	–
C[C@@H]1CN([C@@H](C)CO)S(=O)(=O)c2ccc(C3=CCCC3)cc2O[C@@H]1CN(C)C(=O)C1CCOCC1	–	–	–	69.7[16.7 µM]	–	–
CC[C@@]1(C(=O)OC)N[C@H](CN(C)C(=O)Nc2ccccc2)[C@@H]2C(=O)N(Cc3ccccc3)C(=O)[C@@H]21	–	–	–	60	·	–
C[C@@H]1CCCCO[C@@H](CN(C)C(=O)Nc2ccccc2)[C@H](C)CN([C@H](C)CO)C(=O)c2cc(NC(=O)c3ccccc3)ccc2O1	–	–	–	–	–	–
O=C(Nc1ccc(OCC(F)(F)C(F)F)c(C(F)(F)F)c1)c1ccc(Cl)cc1	–	·	·	68.5	–	·
C[C@H](CO)N1C[C@H](C)[C@H](CN(C)C(=O)Nc2ccc3c(c2)OCO3)Oc2c(NC(=O)Nc3ccccc3)cccc2C1=O	·	–	72	–	–	–
C[C@@H]1CN([C@H](C)CO)S(=O)(=O)c2ccc(-c3cccnc3)cc2O[C@H]1CN(C)Cc1cccnc1	–	–	·	–	–	·
C[C@H](CO)N1C[C@H](C)[C@@H](CN(C)Cc2cccc(F)c2)OCc2ccccc2-c2ccccc2C1=O	–	–	–	–	–	–
NC1=C(Br)C(=O)c2ncccc2C1=O	–	–	131	?	87	–
SMILES	FN deposit inh	EWS-Fli inh	PAX8 reporter	HIV Env fusion	PGC1a acetyl inh	FGF22 binding
C[C@@H]1CCCCO[C@@H](CN(C)CC2CCCCC2)[C@H](C)CN([C@@H](C)CO)C(=O)c2cc(NC(=O)Nc3cccc4ccccc34)ccc2O1	·	94	–	–	–	–
CC(=O)Oc1ccc(C(=O)O)cc1OC(C)=O	–	–	·	·	–	·
CC(C)Cn1c(-c2cc(Br)ccc2F)nc2c1c(=O)[nH]c(=O)n2CC(C)C	–	–	–	–	–	2.3
O=C(O)c1ccccc1C(=O)NNc1ccc(Cl)cc1Cl	–	–	–	–	·	44
C=CCOC(=O)[C@H]1[C@@H]2C(=O)O[C@@H](c3ccccc3)[C@@H](c3ccccc3)N2[C@@H](c2ccc(OCCOC(=O)[C@H]3C[C@H]4C(=O)N[C@@H](CC(C)C)C(=O)N4[C@H]3c3cccc(OCCO)c3)cc2)[C@]12C(=O)Nc1ccccc12	·	–	–	–	·	–
CC(=O)N[C@@H]1CC[C@@H](CC(=O)NCC2CCCCC2)O[C@H]1CO	–	–	–	–	–	–
CN(C)C(=O)C[C@H]1C=C[C@@H](NC(=O)C2CC2)[C@@H](CO)O1	–	–	·	–	–	–
C[C@H]1CCCCO[C@@H](CN(C)C(=O)c2ccncc2)[C@@H](C)CN([C@@H](C)CO)C(=O)c2cc(NS(=O)(=O)c3ccccc3)ccc2O1	·	–	–	–	–	–
Cc1ccc(S(=O)(=O)CCC(=O)c2ccc(F)cc2)cc1	–	·	96	–	·	–
COc1cccc2c1C1COC3C4CC(C(=O)O)C(C(C2)N13)N4C (stereo unspecified)	–	72	·	–	–	–
N#C[C@@H]1[C@H](c2ccc(-c3ccccc3F)cc2)[C@H](CO)N1C(=O)C1CCC1	–	–	–	–	–	–
CC(O)CNc1ncnc2nc[nH]c12 (stereo unspecified)	–	·	–	–	–	·
CCCNC(=O)N1CC2(CCN(Cc3cccc(F)c3)CC2)c2c([nH]c3cc(OC)ccc23)[C@H]1CO	·	–	·	–	·	–
Fc1cccc(/C=N/Nc2nncc3ccccc23)c1	–	–	–	–	–	–
COc1ccc(S(=O)(=O)N2CCCCC2)cc1NC(=O)CN(Cc1ccco1)Cc1ccco1	·	–	–	76	–	–
C[C@H]1CCCCO[C@@H](CN(C)Cc2ccncc2)[C@@H](C)CN([C@@H](C)CO)C(=O)c2cc(NC(=O)Nc3cccc4ccccc34)ccc2O1	·	–	·	70[16.7 µM]	–	–
COC(=O)C[C@@H]1CC[C@H]2[C@@H](COc3ccc(NC(=O)c4cnccn4)cc3C(=O)N2C)O1	–	–	–	·	–	–
CC(C)C(=O)Nc1ccc2c(c1)C(=O)N(C)[C@H]1CC[C@H](CC(=O)N[C@@H](C)c3ccccc3)O[C@H]1CO2	–	–	–	–	–	–
CNC[C@H]1OCCCC[C@H](C)Oc2ccc(NC(=O)NC(C)C)cc2C(=O)N([C@H](C)CO)C[C@@H]1C	–	·	–	–	–	–
